pIC50: −log10 of the molar value.
Experiments:
[1] = test system: Plasmodium falciparum; test: Antimalarial activity against asexual blood stage drug-sensitive Plasmodium falciparum NF54 infected in erythrocytes assessed as reduction in parasitemia incubated up to 72 hrs by [3H]hypoxanthine incorporation assay; type: functional, organism-based
Summary of the method: (§1)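 [³H]-Hypoxanthine incorporation assay (modified) on asexual blood-stage P. falciparum in vitro. IC₅₀ values are means of ≥2 independent experiments.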

[2] = test system: Plasmodium falciparum; test: Antimalarial activity against asexual blood stage multi drug-resistant Plasmodium falciparum K1 infected in erythrocytes assessed as reduction in parasitemia incubated up to 72 hrs by [3H]hypoxanthine incorporation assay; type: functional, organism-based; summary of the method: as §1
[3] = Resistance index, ratio of IC50 for antimalarial activity against asexual blood stage multi drug-resistant Plasmodium falciparum K1 to IC50 for antimalarial activity against asexual blood stage drug-sensitive Plasmodium falciparum NF54; type: functional
Summary of the method: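 Resistance index is IC₅₀(K1)/IC₅₀(NF54). Both IC₅₀s came from the [³H]-hypoxanthine incorporation assay, as means of ≥2 independent experiments.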

[4] = test system: Plasmodium falciparum; test: Antiplasmodial activity against […] Plasmodium falciparum NF54 early gametocytes transfected with GFP-Luc […] at 5 uM incubated for 48 hrs by microscopy based luciferase reporter gene assay relative to control; type: functional
Summary of the method: (§2)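 NF54-Pfs16-GFP-Luc gametocytes, assays set up day 5 (early, stage II/III) or day 10 (late, stage IV/V). Culture at 2−3% gametocytemia, 1.5% hematocrit, 48 h drug exposure at 37 °C under 90% N₂/5% O₂/5% CO₂. Lysates mixed with luciferin; bioluminescence read with 10 s integration. Dual-point: one biological repeat in technical triplicate. Methylene blue (5 μM) reference.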

[5] = test system: Plasmodium falciparum; test: Antiplasmodial activity against […] Plasmodium falciparum NF54 early gametocytes transfected with GFP-Luc […] at 1 uM incubated for 48 hrs by microscopy based luciferase reporter gene assay relative to control; type: functional; summary of the method: as §2
[6] = test system: Plasmodium falciparum; test: Antiplasmodial activity against […] Plasmodium falciparum NF54 late gametocytes transfected with GFP-Luc […] at 5 uM incubated for 48 hrs by microscopy based luciferase reporter gene assay relative to control; type: functional; summary of the method: as §2
[7] = test system: Plasmodium falciparum; test: Antiplasmodial activity against […] Plasmodium falciparum NF54 late gametocytes transfected with GFP-Luc […] at 1 uM incubated for 48 hrs by microscopy based luciferase reporter gene assay relative to control; type: functional; summary of the method: as §2
[8] = test system: CHO; test: Cytotoxicity against CHO cells assessed as inhibition of cell viability by MTT assay; type: cell-based; settings: Cricetulus griseus
[9] = Selectivity index, ratio of IC50 for Cytotoxicity against CHO cells assessed as inhibition of cell viability by MTT assay to IC50 for antimalarial activity against asexual blood stage Plasmodium falciparum NF54 assessed as reduction in parasitemia incubated up to 72 hrs by [3H]hypoxanthine incorporation assay; type: toxicity, cell-based; settings: hamster, read-out: Selectivity Index
Summary of the method: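 Selectivity index is IC₅₀(CHO)/IC₅₀(NF54). […] IC₅₀ came from nonlinear dose-response fitting. Parasite IC₅₀ came from the [³H]-hypoxanthine assay.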

CC(C)(C)NCc1cc(Cl)cc(Nc2nc3ccccc3[nH]2)c1O
pIC50 [1]: 6.57
pIC50 [2]: 6.20
Ratio IC50 [3]: 2.33
inhibition at 5 µM [4]: 0%
inhibition at 1 µM [5]: 0%
inhibition at 5 µM [6]: 0%
inhibition at 1 µM [7]: 0%
pIC50 [8]: < 4.30
selectivity ratio at 72 h [9]: > 185

CCN(CC)Cc1ccc(C)c(Nc2nc3ccccc3[nH]2)c1O
pIC50 [1]: 6.07
pIC50 [2]: 5.79
Ratio IC50 [3]: 1.88
inhibition at 5 µM [4]: 32%
inhibition at 1 µM [5]: 3%
inhibition at 5 µM [6]: 31%
inhibition at 1 µM [7]: 34%
pIC50 [8]: < 4.30
selectivity ratio at 72 h [9]: > 58

CCN(CC)Cc1ccc(C)c(Nc2nc3ccccc3n2Cc2ccc(C(F)(F)F)cc2)c1O
pIC50 [1]: 5.54
pIC50 [2]: 6.03
Ratio IC50 [3]: 0.33
inhibition at 5 µM [4]: 90%
inhibition at 1 µM [5]: 18%
inhibition at 5 µM [6]: 43%
inhibition at 1 µM [7]: 29%
pIC50 [8]: 4.47
selectivity ratio at 72 h [9]: 11.8

Cc1cc(CN)c(O)c(Nc2nc3ccccc3n2Cc2ccc(C(F)(F)F)cc2)c1
pIC50 [1]: 5.26
inhibition at 5 µM [4]: 38%
inhibition at 1 µM [5]: 20%
inhibition at 5 µM [6]: 0%
inhibition at 1 µM [7]: 0%
pIC50 [8]: 4.32
selectivity ratio at 72 h [9]: 10.4

CCN(CC)Cc1ccc(Nc2nc3ccccc3n2Cc2ccc(F)cc2)cc1O
pIC50 [1]: 6.19
pIC50 [2]: 5.89
Ratio IC50 [3]: 2
inhibition at 5 µM [4]: 15%
inhibition at 1 µM [5]: 12%
inhibition at 5 µM [6]: 36%
inhibition at 1 µM [7]: 31%
pIC50 [8]: 4.34
selectivity ratio at 72 h [9]: 71.5

CCN(CC)Cc1ccc(Nc2nc3ccccc3[nH]2)cc1O
pIC50 [1]: 5.73
pIC50 [2]: < 5.00
Ratio IC50 [3]: > 5.32
pIC50 [8]: < 4.30
selectivity ratio at 72 h [9]: > 26

CC(C)(C)NCc1cc(Cl)cc(Nc2nc3cc(F)c(F)cc3[nH]2)c1O
pIC50 [1]: 6.59
pIC50 [2]: 6.28
Ratio IC50 [3]: 2.4
inhibition at 5 µM [4]: 16%
inhibition at 1 µM [5]: 0%
inhibition at 5 µM [6]: 0%
inhibition at 1 µM [7]: 0%
pIC50 [8]: 4.40
selectivity ratio at 72 h [9]: 153

CCN(CC)Cc1cc(Nc2nc3ccccc3n2Cc2ccc(C(F)(F)F)cc2)ccc1O
pIC50 [1]: 6.41
pIC50 [2]: 5.77
Ratio IC50 [3]: 4.33
inhibition at 5 µM [4]: 48%
inhibition at 1 µM [5]: 34%
inhibition at 5 µM [6]: 45%
inhibition at 1 µM [7]: 31%
pIC50 [8]: 4.76
selectivity ratio at 72 h [9]: 44.9

CCN(CC)Cc1ccc(C)c(Nc2nc3ccccc3n2Cc2ccc(C#N)cc2)c1O
pIC50 [1]: 6.06
pIC50 [2]: 6.08
Ratio IC50 [3]: 0.95
inhibition at 5 µM [4]: 96%
inhibition at 1 µM [5]: 19%
inhibition at 5 µM [6]: 22%
inhibition at 1 µM [7]: 0%
pIC50 [8]: < 4.30
selectivity ratio at 72 h [9]: > 57

Cc1cc(CNC(C)(C)C)c(O)c(Nc2nc3c(Cl)cc(Cl)cc3[nH]2)c1
pIC50 [1]: 6.66
pIC50 [2]: 6.40
Ratio IC50 [3]: 1.81
inhibition at 5 µM [4]: 0%
inhibition at 1 µM [5]: 0%
inhibition at 5 µM [6]: 0%
inhibition at 1 µM [7]: 0%
pIC50 [8]: 4.59
selectivity ratio at 72 h [9]: 117

CCN(CC)Cc1ccc(Nc2nc3ccccc3n2Cc2ccc(C#N)cc2)cc1O
pIC50 [1]: 6.43
pIC50 [2]: 6.12
Ratio IC50 [3]: 2.05
inhibition at 5 µM [4]: 44%
inhibition at 1 µM [5]: 38%
inhibition at 5 µM [6]: 21%
pIC50 [8]: 4.41
selectivity ratio at 72 h [9]: 106

Cc1cc(CNC(C)(C)C)c(O)c(Nc2nc3ccccc3[nH]2)c1
pIC50 [1]: 6.70
pIC50 [2]: 6.10
Ratio IC50 [3]: 3.95
inhibition at 5 µM [4]: 47%
inhibition at 1 µM [5]: 0%
inhibition at 5 µM [6]: 39%
inhibition at 1 µM [7]: 22%
pIC50 [8]: 4.48
selectivity ratio at 72 h [9]: 166

CCN(CC)Cc1ccc(C)c(Nc2nc3ccccc3n2Cc2ccc(F)cc2)c1O
pIC50 [1]: 5.64
pIC50 [2]: 5.88
Ratio IC50 [3]: 0.58
inhibition at 5 µM [4]: 24%
inhibition at 1 µM [5]: 14%
inhibition at 5 µM [6]: 39%
inhibition at 1 µM [7]: 0%
pIC50 [8]: < 4.30
selectivity ratio at 72 h [9]: > 22

CCN(CC)Cc1cc(C)cc(Nc2nc3ccccc3[nH]2)c1O
pIC50 [1]: 6.64
pIC50 [2]: 6.38
Ratio IC50 [3]: 1.83
inhibition at 5 µM [4]: 44%
inhibition at 1 µM [5]: 1%
inhibition at 5 µM [6]: 37%
pIC50 [8]: < 4.30
selectivity ratio at 72 h [9]: > 217

CC(C)(C)NCc1cc(C(C)(C)C)cc(Nc2nc3ccccc3[nH]2)c1O
pIC50 [1]: 7.10
pIC50 [2]: 6.60
Ratio IC50 [3]: 3.12
inhibition at 5 µM [4]: 56%
inhibition at 1 µM [5]: 30%
inhibition at 5 µM [6]: 0%
inhibition at 1 µM [7]: 0%
pIC50 [8]: 4.52
selectivity ratio at 72 h [9]: > 380

CN(C)c1ccc2nc3ccc(N(C)C)cc3[s+]c2c1 [METHYLENE BLUE ANHYDROUS]
inhibition at 1 µM [5]: 93%
inhibition at 1 µM [7]: 90%

Cc1cc(CNC(C)(C)C)c(O)c(Nc2nc3cc(F)c(F)cc3[nH]2)c1
pIC50 [1]: 6.59
pIC50 [2]: 6.08
Ratio IC50 [3]: 3.19
inhibition at 5 µM [4]: 31%
inhibition at 1 µM [5]: 0%
inhibition at 5 µM [6]: 0%
inhibition at 1 µM [7]: 0%
pIC50 [8]: 4.78
selectivity ratio at 72 h [9]: 64

CCN(CC)Cc1cc(Nc2nc3ccccc3n2Cc2ccc(C#N)cc2)ccc1O
pIC50 [1]: 6.33
pIC50 [2]: 5.71
Ratio IC50 [3]: 4.19
inhibition at 5 µM [4]: 23%
inhibition at 1 µM [5]: 20%
inhibition at 5 µM [6]: 35%
pIC50 [8]: < 4.30
selectivity ratio at 72 h [9]: > 106

CCN(CC)Cc1cccc(Nc2nc3ccccc3[nH]2)c1O
pIC50 [1]: 6.25
pIC50 [2]: 6.11
Ratio IC50 [3]: 1.38
inhibition at 5 µM [4]: 0%
inhibition at 1 µM [5]: 3%
inhibition at 5 µM [6]: 34%
pIC50 [8]: < 4.30
selectivity ratio at 72 h [9]: > 89

CCN(CC)Cc1cccc(Nc2nc3ccccc3n2Cc2ccc(C#N)cc2)c1O
pIC50 [1]: 6.00
pIC50 [2]: 6.18
Ratio IC50 [3]: 0.66
inhibition at 5 µM [4]: 69%
inhibition at 1 µM [5]: 47%
inhibition at 5 µM [6]: 43%
pIC50 [8]: < 4.30
selectivity ratio at 72 h [9]: > 50

Source: ChEMBL document CHEMBL4834426, “Antimalarial Benzimidazole Derivatives Incorporating Phenolic Mannich Base Side Chains Inhibit Microtubule and Hemozoin Formation: Structure-Activity Relationship and In Vivo Oral Efficacy Studies” (J Med Chem, 2021)
